Results: ChEMBL document CHEMBL1811844, “Design, synthesis, and biological evaluation of triazolo-pyrimidine derivatives as novel inhibitors of hepatitis B virus surface antigen (HBsAg) secretion” (J Med Chem, 2011)

What was measured:
Mus musculus [1] = test: Acute toxicity in CL57BL/6 mouse assessed as effect on serum total bilirubin level at 25 mg/kg, iv administered as single dose after 24 hrs; format: organism-based; set-up: dose 25 mg/kg, route intravenous; conditions: in vivo
Outline: (§1)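 Female C57BL/6 mice, four per group, randomized, each given one tail-vein injection of a 2 mg/mL solution in 1:1 NMP:Solutol HS15 diluted with saline; a vehicle-only group served as control. Mice were watched for the first hour and sacrificed at 24 h with necropsy. Serum was collected and run on an automated chemistry and electrolyte analyser.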

Rattus norvegicus = test: Half life in fasted Sprague-Dawley rat plasma at 5 mg/kg, iv by LC/MS/MS analysis; format: ADME, organism-based; set-up: dose 5 mg/kg, route intravenous; conditions: in vivo
Outline: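 Male Sprague-Dawley rats, 3 per treatment, carried jugular cannulae and were fasted 12 h with water. Compound was formulated at 2 mg/mL in 1:1 NMP:Solutol HS15 diluted with saline. Dosing was 5 mg/kg iv or 25 mg/kg oral gavage. Blood was drawn predose and at 5, 15, 30 min, 1, 3 and 6 h. Plasma was quantified by LC-MS/MS against an 8-point standard curve.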

Mus musculus [2] = test: Acute toxicity in CL57BL/6 mouse assessed as effect on serum total protein level at 25 mg/kg, iv administered as single dose after 24 hrs; format: organism-based; set-up: dose 25 mg/kg, route intravenous; conditions: in vivo
Outline: (§2)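 Female C57BL/6 mice, four per group, randomised; single tail-vein bolus in NMP:Solutol HS15 (1:1) diluted with saline to 2 mg/mL, injected within 10 min of preparation; vehicle-only group. Close observation for the first hour; sacrifice and necropsy at 24 h. Whole-blood complete blood counts and serum chemistry, including total bilirubin and total protein, were measured.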

Mus musculus [3] = test: Toxicity in HBV infected transgenic 1.3.32 mouse assessed as elevation in serum bilirubin level at 7.9 to 25 mg/kg, po qd for 14 days; format: organism-based; set-up: dose 7.9-25 mg/kg, route oral; conditions: in vivo, 336 h
Outline: (§3)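 HBV-transgenic mice (strain 1.3.32), 10 per group, randomised; oral gavage once daily for 14 days at 25 or 7.9 mg/kg in NMP:Solutol HS15/saline vehicle; vehicle-only group. Weighed before the first dose and after 3 days; observed one hour after each dose. Tail-vein blood taken before dosing, at day 7 and at day 14 necropsy, each 3 h post-dose, for serum chemistry.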

Mus musculus [4] = test: Acute toxicity in CL57BL/6 mouse assessed as effect on white blood cells count at 25 mg/kg, iv administered as single dose after 24 hrs; format: organism-based; set-up: dose 25 mg/kg, route intravenous; conditions: in vivo; outline: as §2
Hepatitis B virus [5] = test: Antiviral activity against adefovir-resistant Hepatitis B virus harboring polymerase A529V mutant in human HepG2 cells assessed as inhibition of HBsAg secretion by ELISA; format: functional, organism-based
Mus musculus [6] = test: Acute toxicity in CL57BL/6 mouse assessed as effect on mean corpuscular at 25 mg/kg, iv administered as single dose after 24 hrs; format: organism-based; set-up: dose 25 mg/kg, route intravenous; conditions: in vivo
Outline: (§4)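 Female C57BL/6 mice, four per group, randomized, each given one tail-vein injection of a 2 mg/mL solution in 1:1 NMP:Solutol HS15 diluted with saline; a vehicle-only group served as control. Mice were watched closely for the first hour and sacrificed at 24 h with necropsy. Whole blood was taken for complete blood counts on an automated haematology analyser.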

Mus musculus [7] = test: Acute toxicity in CL57BL/6 mouse assessed as effect on serum alkaline phosphatase level at 25 mg/kg, iv administered as single dose after 24 hrs; format: organism-based; set-up: dose 25 mg/kg, route intravenous; conditions: in vivo
Outline: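 Female C57BL/6 mice, four per group, randomized, each given one tail-vein injection of a 2 mg/mL solution in 1:1 NMP:Solutol HS15 diluted with saline; a vehicle-only group served as control. Serum was collected and run on an automated chemistry and electrolyte analyser.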

Mus musculus [8] = test: Acute toxicity in CL57BL/6 mouse assessed as effect on serum creatinine level at 25 mg/kg, iv administered as single dose after 24 hrs; format: organism-based; set-up: dose 25 mg/kg, route intravenous; conditions: in vivo; outline: as §1
Mus musculus [9] = test: Acute toxicity in CL57BL/6 mouse assessed as morbidity at 25 mg/kg, iv administered as single dose after 24 hrs; format: organism-based; set-up: dose 25 mg/kg, route intravenous; conditions: in vivo; outline: as §2
Hepatitis B virus [10] = test: Antiviral activity against adefovir-resistant Hepatitis B virus harboring polymerase N584T mutant in human HepG2 cells assessed as inhibition of HBsAg secretion by ELISA; format: functional, organism-based
Mus musculus [11] = test: Acute toxicity in CL57BL/6 mouse assessed as effect on basophils percent at 25 mg/kg, iv administered as single dose after 24 hrs; format: organism-based; set-up: dose 25 mg/kg, route intravenous; conditions: in vivo; outline: as §4
Mus musculus [12] = test: Toxicity in HBV infected transgenic 1.3.32 mouse assessed as change in serum albumin level at 7.9 to 25 mg/kg, po qd for 14 days; format: organism-based; set-up: dose 7.9-25 mg/kg, route oral; conditions: in vivo, 336 h; outline: as §3
Mus musculus [13] = test: Acute toxicity in CL57BL/6 mouse assessed as increase in lymphocytes count at 25 mg/kg, iv administered as single dose after 24 hrs; format: organism-based; set-up: dose 25 mg/kg, route intravenous; conditions: in vivo; outline: as §2
Mus musculus [14] = test: Toxicity in HBV infected transgenic 1.3.32 mouse assessed as elevation in serum alanine aminotransferase level at 7.9 to 25 mg/kg, po qd for 14 days; format: organism-based; set-up: dose 7.9-25 mg/kg, route oral; conditions: in vivo, 336 h; outline: as §3
Mus musculus [15] = test: Toxicity in HBV infected transgenic 1.3.32 mouse assessed as change in serum total protein level at 7.9 to 25 mg/kg, po qd for 14 days; format: organism-based; set-up: dose 7.9-25 mg/kg, route oral; conditions: in vivo, 336 h; outline: as §3
Mus musculus [16] = test: Acute toxicity in CL57BL/6 mouse assessed as effect on red blood cells count at 25 mg/kg, iv administered as single dose after 24 hrs; format: organism-based; set-up: dose 25 mg/kg, route intravenous; conditions: in vivo; outline: as §4
Mus musculus [17] = test: Acute toxicity in CL57BL/6 mouse assessed as effect on serum alanine aminotransferase level at 25 mg/kg, iv administered as single dose after 24 hrs; format: organism-based; set-up: dose 25 mg/kg, route intravenous; conditions: in vivo; outline: as §1
Mus musculus [18] = test: Toxicity in HBV infected transgenic 1.3.32 mouse assessed as weight loss at 7.9 to 25 mg/kg, po qd for 14 days; format: organism-based; set-up: dose 7.9-25 mg/kg, route oral; conditions: in vivo, 336 h; outline: as §3
Mus musculus [19] = test: Acute toxicity in CL57BL/6 mouse assessed as effect on serum amylase level at 25 mg/kg, iv administered as single dose after 24 hrs; format: organism-based; set-up: dose 25 mg/kg, route intravenous; conditions: in vivo; outline: as §1
Hepatitis B virus [20] = test: Antiviral activity against wild-type Hepatitis B virus infected in human HepG2 cells assessed as inhibition of HBsAg secretion by ELISA; format: functional, organism-based
Mus musculus [21] = test: Acute toxicity in CL57BL/6 mouse assessed as effect on serum globulin level at 25 mg/kg, iv administered as single dose after 24 hrs; format: organism-based; set-up: dose 25 mg/kg, route intravenous; conditions: in vivo; outline: as §1
Mus musculus [22] = test: Toxicity in HBV infected transgenic 1.3.32 mouse assessed as elevation in serum Na+ level at 7.9 to 25 mg/kg, po qd for 14 days; format: organism-based; set-up: dose 7.9-25 mg/kg, route oral; conditions: in vivo, 336 h; outline: as §3
Hepatitis B virus [23] = test: Antiviral activity against lamivudine/telbivudine-resistant Hepatitis B virus harboring polymerase M552I mutant in human HepG2 cells assessed as inhibition of HBsAg secretion by ELISA; format: functional, organism-based
Mus musculus [24] = test: Toxicity in HBV infected transgenic 1.3.32 mouse assessed as change in serum glucose level at 7.9 to 25 mg/kg, po qd for 14 days; format: organism-based; set-up: dose 7.9-25 mg/kg, route oral; conditions: in vivo, 336 h; outline: as §3
Mus musculus [25] = test: Acute toxicity in CL57BL/6 mouse assessed as effect on serum Na+ level at 25 mg/kg, iv administered as single dose after 24 hrs; format: organism-based; set-up: dose 25 mg/kg, route intravenous; conditions: in vivo; outline: as §1
Mus musculus [26] = test: Toxicity in HBV infected transgenic 1.3.32 mouse assessed as change in serum creatinine level at 7.9 to 25 mg/kg, po qd for 14 days; format: organism-based; set-up: dose 7.9-25 mg/kg, route oral; conditions: in vivo, 336 h; outline: as §3
Mus musculus [27] = test: Toxicity in HBV infected transgenic 1.3.32 mouse assessed as morphological changes at 7.9 to 25 mg/kg, po qd for 14 days; format: organism-based; set-up: dose 7.9-25 mg/kg, route oral; conditions: in vivo, 336 h; outline: as §3
Mus musculus [28] = test: Acute toxicity in CL57BL/6 mouse assessed as reduction in neutrophils count at 25 mg/kg, iv administered as single dose after 24 hrs; format: organism-based; set-up: dose 25 mg/kg, route intravenous; conditions: in vivo; outline: as §2
Mus musculus [29] = test: Acute toxicity in CL57BL/6 mouse assessed as effect on serum albumin level at 25 mg/kg, iv administered as single dose after 24 hrs; format: organism-based; set-up: dose 25 mg/kg, route intravenous; conditions: in vivo; outline: as §1

Fc1cccc(Cl)c1C1CC(c2ccc(Cl)cc2)Nc2ncnn21 (racemic)
Toxic: Activity (Mus musculus [3]) | Activity (Mus musculus [13]) | Activity (Mus musculus [14]) | Activity (Mus musculus [22]) | Activity (Mus musculus [28])
9.1 µM: EC50 (Hepatitis B virus [23])
5.6 µM: EC50 (Hepatitis B virus [10])
5.8 µM: EC50 (Hepatitis B virus [5])
Non-toxic: Activity (Mus musculus [1]) | Activity (Mus musculus [2]) | Activity (Mus musculus [4]) | Activity (Mus musculus [6]) | Activity (Mus musculus [7]) | Activity (Mus musculus [8]) | Activity (Mus musculus [9]) | Activity (Mus musculus [11]) | Activity (Mus musculus [12]) | Activity (Mus musculus [15]) | Activity (Mus musculus [16]) | Activity (Mus musculus [17]) | Activity (Mus musculus [18]) | Activity (Mus musculus [19]) | Activity (Mus musculus [21]) | Activity (Mus musculus [24]) | Activity (Mus musculus [25]) | Activity (Mus musculus [26]) | Activity (Mus musculus [27]) | Activity (Mus musculus [29])
2.17 h: t1/2 (Rattus norvegicus)
8.4 µM: EC50 (Hepatitis B virus [20])
